Experimental data: ChEMBL document CHEMBL1165945, “Study of benzo[a]phenazine 7,12-dioxide as selective hypoxic cytotoxin-scaffold. Identification of aerobic-antitumoral activity through DNA fragmentation” (Bioorg Med Chem, 2010)
Active and inactive are the calls of the source. No cut-off for these calls is given here.

Tests used:
[1] = tested on: Calf thymus DNA; assay: Binding affinity to calf thymus DNA assessed as ratio of final absorbance area to the absorbance at 100 uM after 24 hrs by UV spectrophotometer analysis relative to control; assay type: nucleic-acid assay; conditions: Bos taurus
How it was run: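 Calf thymus DNA was stirred 24 h at 4 °C in 10 mM Tris–HCl pH 7.4, then diluted. Compound at 10^-4 M (≤5% solvent) was diluted in water to 2 × 10^-5 M. This was mixed 1:1 by volume with the DNA solution and rotated 24 h. UV spectra were taken at 20 °C. The ratio is the area of a 20 nm band centred on λmax at 24 h over that at 0 h (a24/a0).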

[2] = tested on: Caco-2; assay: Cytotoxicity against human Caco-2 cells assessed as induction of DNA fragmentation under oxic condition at 10 uM after 24 hrs using ethidium bromide staining by agarose gel electrophoresis; assay type: functional, cell-based
How it was run: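 Caco-2 cells were seeded at 2 × 10^6 cells/well in 100-mm plates and exposed for 24 h under oxic conditions. Chromosomal DNA was then isolated and run on a 1% agarose gel with ethidium bromide staining to visualise fragmentation. The assay was repeated on four separate occasions.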

[3] = Cytotoxicity against chinese hamster V79 cells assessed as survival fraction under normoxic condition at 20 uM after 7 days by crystal violet staining relative to control; assay type: cell-based, Cricetulus griseus; conditions: read-out: Activity
How it was run: (§1)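 V79 suspension cultures were set at 2 × 10^4 cells/mL in EMEM with 10% FBS and 10 mM HEPES, under aerobic or hypoxic gassing. Compound at 20 µM was added 30 min after gassing began, in duplicate flasks, with a DMSO negative control. After 2 h the cells were replated (10^2–10^3 cells) for 7 days at 37 °C. Colonies of >64 cells were counted after crystal violet staining. SF = PEtreated/PEcontrol × 100; values are means of two experiments.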

[4] = Cytotoxicity against chinese hamster V79 cells assessed as survival fraction under hypoxic condition at 20 uM after 7 days by crystal violet staining relative to control; assay type: cell-based, Cricetulus griseus; conditions: read-out: Activity; how it was run: as §1
[5] = tested on: Calf thymus DNA; assay: Binding affinity to calf thymus DNA assessed as change in melting temperature by UV spectrophotometer analysis; assay type: nucleic-acid assay; conditions: Bos taurus
How it was run: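 Calf thymus DNA in 10 mM Tris–HCl pH 7.4 was mixed with compound at a 1:1 DNA:BPDO ratio. Thermal denaturation was followed as the change in absorbance at 260 nm with temperature, in a 1-cm cell.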

| Structure (SMILES) | Ratio [1] | viability at 168 h, 20 µM [3] | viability at 168 h, 20 µM [4] | further results |
| --- | --- | --- | --- | --- |
| CCOc1ccc(-c2nc3cc(-c4nc5cc(N6CCN(C)CC6)ccc5[nH]4)ccc3[nH]2)cc1 | 0.57 |  |  |  |
| CN[C@@H]1C[C@H]2O[C@@](C)([C@@H]1OC)n1c3ccccc3c3c4c(c5c6ccccc6n2c5c31)C(=O)NC4 |  |  |  | Activity [2]: Active |
| CC[n+]1c(-c2ccccc2)c2cc(N)ccc2c2ccc(N)cc21 | 0.5 |  |  |  |
| O=C1c2c(O)ccc(O)c2C(=O)c2c(NCCNCCO)ccc(NCCNCCO)c21 | 0 |  |  |  |
| COc1ccc2c(c1)[n+]([O-])c1c3ccccc3ccc1[n+]2[O-] | 1 | 88% | 44% |  |
| COc1cc(NS(C)(=O)=O)ccc1Nc1c2ccccc2nc2ccccc12 | 0.3 |  |  |  |
| [O-][n+]1c2ccccc2[n+]([O-])c2c3ccccc3c(O)cc21 | 0 | 100% | 93% |  |
| Nc1ccc2cc3ccc(N)cc3nc2c1 |  |  |  | ΔTm [5]: 12 °C |
| [O-][n+]1c2ccccc2[n+]([O-])c2c3ccccc3ccc21 | 1 | 40% | 45% |  |
